Experimental data from different studies.
Target: Protein kinase C alpha type (PRKCA, Homo sapiens, UniProt P17252)

Cc1[nH]c(/C=C2\C(=O)Nc3ccc(F)cc32)c(C)c1C(=O)N[C@H]1CCN(C(=O)N(C)C)C1
remaining activity (enzyme activity, inhibitor; 1 µM): 106%

COc1cc2ncnc(Nc3ccc(Oc4ccccc4)c(C)c3C)c2cc1OC
inhibition (enzyme activity, inhibitor; 1 µM): 8%

CN1CC(Oc2cnc(C#N)cc2-c2ccn3nc(NC(=O)C4CC4)cc3c2)C1
inhibition (enzyme activity, inhibitor; 1 µM): 2%

O=C1NC(=O)c2cc(Nc3ccc(F)cc3)c(Nc3ccc(F)cc3)cc21
remaining signal (cell-free assay; 0.5 µM): 99.3%

FC(F)(F)Oc1cccc(-c2cnc3ccc(-c4ccncc4)nn23)c1
activity vs control (enzyme activity, inhibitor, radiometric; 5 µM): 91%

CN(C)C[C@H]1CCn2c(c(C3=C(c4cn(C)c5ccccc45)C(=O)NC3=O)c3ccccc32)C1
remaining signal (cell-free assay; 0.5 µM): 2.58%

CCN(CC)c1ccc(C2=NNC(=O)CC2C)cc1[N+](=O)[O-] (stereo not shown)
remaining activity (enzyme activity, inhibitor; 10 µM): 21%

Oc1cccc(-c2nc(N3CCOCC3)c3oc4ncccc4c3n2)c1
remaining activity (enzyme activity, inhibitor; 10 µM): 93%

CCN(CC)CCNC(=O)c1c(C)[nH]c(/C=C2\C(=O)Nc3ccc(F)cc32)c1C
remaining activity (enzyme activity, inhibitor; 0.1 µM): 101%

CCCS(=O)(=O)Nc1ccc(F)c(C(=O)c2c[nH]c3ncc(-c4ccc(Cl)cc4)cc23)c1F
inhibition (enzyme activity, inhibitor; 1 µM): < 10%

CC/C(=N\NC(=O)NCc1cccc(O)c1)c1ccc(O)c(C)c1O
inhibition (enzyme activity, inhibitor; 0.1 µM): 2.6%

Cc1cnc(NC2CCOCC2)nc1-n1cnc(C(=O)NC(CN)c2cc(F)cc(Cl)c2)c1 (stereo not shown)
remaining activity (enzyme activity, inhibitor, radiometric; 1 µM): 100%

CC(C)(C)c1nc(-c2cccc(NS(=O)(=O)c3c(F)cccc3F)c2F)c(-c2ccnc(N)n2)s1
remaining activity (enzyme activity, inhibitor, radiometric; 1 µM): 100%

C=CC(=O)Nc1cc(Nc2nccc(Nc3cc(Cl)c(F)cc3C(C)(C)O)n2)c(OC)cc1N1CC[C@@H](N(C)C)C1
inhibition (enzyme activity, inhibitor; 1 µM): 13%

COc1cc(Nc2cnc(C#N)c(O[C@H](C)CN(C)C)n2)ncc1-c1cnn(C)c1
remaining activity (enzyme activity, inhibitor, radiometric; 10 µM): 102%

CCCOc1ccc(OC)c(F)c1C(=O)c1ccc(C(=O)N[C@@H]2CNC[C@H]2NC(=O)c2ccc3[nH]ncc3c2)cc1
remaining activity (enzyme activity, inhibitor; 10 µM): 92%

CN(C)CCCn1cc(C2=C(c3c[nH]c4ccccc34)C(=O)NC2=O)c2ccccc21
remaining signal (cell-free assay; 0.5 µM): 6.27%

CCN(CC)CCNC(=O)c1c(C)[nH]c(/C=C2\C(=O)Nc3ccc(F)cc32)c1C
inhibition (enzyme activity, inhibitor; 10 µM): 11%

CN(c1ncccc1CNc1nc(Nc2ccc3c(c2)CC(=O)N3)ncc1C(F)(F)F)S(C)(=O)=O
inhibition (enzyme activity, inhibitor; 1 µM): 28.4%

O=C(Nc1cnn(-c2csc(C(=O)NC3COC3)c2)c1)Nc1ccccc1Cl
remaining activity (enzyme activity, inhibitor; 5 µM): 101%

Cn1c(=O)n(-c2ccc(C(C)(C)C#N)cc2)c2c3cc(-c4cnc5ccccc5c4)ccc3ncc21
remaining activity (enzyme activity, inhibitor; 10 µM): 87%

O=C(CSc1nc2nccnc2c(=O)n1CCc1ccccc1)Nc1nccs1
inhibition (enzyme activity, inhibitor; 10 µM): 15%
